Assay results: ChEMBL document CHEMBL1149665, “Synthesis and biological evaluation of cepharadiones A and B and related dioxoaporphines” (2007)
≈ marks a conversion by molar mass, not a printed value.

Columns and labels:
Format in all cases: functional
DU-145 = assay: Growth inhibition of human DU145 cells after 48 hrs by SRB assay; settings: DU-145, 48 h
Summary of the method: (§1)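 Cells seeded in 5% fetal bovine serum/RPMI1640 and incubated 24 h before serial compound dilutions were added. After 48 h exposure, cells were fixed with trichloroacetic acid and stained with sulforhodamine B (NCI standard SRB protocol), and optical density was read. GI50, the concentration causing 50% reduction in net protein increase, was calculated from the optical density data; values reported in µg/mL.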

KM-20L2 = assay: Growth inhibition of human KM20L2 cells after 48 hrs by SRB assay; settings: KM-20L2, 48 h; summary of the method: as §1
BXPC-3 = assay: Growth inhibition of human BXPC3 cells after 48 hrs by SRB assay; settings: BXPC-3, 48 h; summary of the method: as §1
MCF7 = assay: Growth inhibition of human MCF7 cells after 48 hrs by SRB assay; settings: MCF7, 48 h; summary of the method: as §1
NCI-H460 = assay: Growth inhibition of human NCI-H460 cells after 48 hrs by SRB assay; settings: NCI-H460, 48 h; summary of the method: as §1
SF-268 = assay: Growth inhibition of human SF268 cells after 48 hrs by SRB assay; settings: SF-268, 48 h; summary of the method: as §1

Row | GI50 (DU-145) | GI50 (BXPC-3) | GI50 (MCF7) | GI50 (NCI-H460) | SMILES | GI50 (KM-20L2) | GI50 (SF-268)
1 | 1.3 mg/L (≈ 4.46 µM) | 1.6 mg/L (≈ 5.49 µM) | 0.66 mg/L (≈ 2.27 µM) | 0.46 mg/L (≈ 1.58 µM) | COc1ccc2c3c(cc4ccccc4c13)N(C)C(=O)C2=O | 0.82 mg/L (≈ 2.81 µM) | 0.42 mg/L (≈ 1.44 µM)
2 | > 10 mg/L | > 10 mg/L | > 10 mg/L | > 10 mg/L | CCOc1ccc2c3c(cc4ccccc4c13)N(C)C(=O)C2=O | > 10 mg/L | > 10 mg/L

More lines, now with the values behind:

Row | SMILES | GI50 (DU-145) | GI50 (BXPC-3) | GI50 (MCF7) | GI50 (NCI-H460) | GI50 (KM-20L2) | GI50 (SF-268)
3 | Cc1cc2c3c(cc4ccccc4c3c1C)N(C)C(=O)C2=O | > 10 mg/L | > 10 mg/L | 8.4 mg/L (≈ 29 µM) | 2.3 mg/L (≈ 7.95 µM) | 4.2 mg/L (≈ 14.5 µM) | 0.7 mg/L (≈ 2.42 µM)
4 | CN1C(=O)C(=O)c2cc3c(c4c2c1cc1ccccc14)OCO3 [CEPHARADIONE A] | 4.3 mg/L (≈ 14.1 µM) | > 10 mg/L | 6.3 mg/L (≈ 20.6 µM) | 2.5 mg/L (≈ 8.19 µM) | 17.3 mg/L (≈ 56.7 µM) | 2.9 mg/L (≈ 9.5 µM)
5 | COc1cc2c3c(cc4ccccc4c3c1OC)N(C)C(=O)C2=O [CEPHARADIONE B] | 36.1 mg/L (≈ 112 µM) | > 10 mg/L | > 10 mg/L | > 10 mg/L | > 10 mg/L | 22.8 mg/L (≈ 71 µM)
